# Test: Dissociation constant, pKa of the compound at pH 3 to 12 by UV spectroscopy
# Type: physicochemical
# Method in brief: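 UV-spectrophotometric titration in microplate wells. 10 mM DMSO stock diluted into buffers to 0.2 mM final (0.1 mM if spectra saturated), 2% v/v DMSO. Buffers: acetate, phosphate, borax, glycine/NaOH, pH 3–12.6, ionic strength 0.1 M (KCl), 30 °C. Spectra read at 2 nm resolution. Total absorbance difference at two analytical wavelengths fitted against pH by nonlinear regression. Mean of ≥3 independent runs ± SD.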
row,Compound,pKa
1,c1cc(NC2=NCCN2)ccc1CCc1ccc(NC2=NCCN2)cc1,10.7
2,O=[N+]([O-])c1ccc(O)cc1 [P-NITROPHENOL],6.87
3,O=[N+]([O-])c1c[nH]cn1,9.2
4,O=C(Nc1ccc(NC2=NCCN2)cc1)Nc1ccc(NC2=NCCN2)cc1,10.3
5,Clc1cccc(Cl)c1N=C1NCCN1 [CLONIDINE],8.14
6,N=C(N)Oc1ccc(Oc2ccc(OC(=N)N)cc2)cc1,10.7
7,Cc1nc2ccccc2[nH]1,6.22

# Now from value to compound:
row,pKa,Compound
1,8.01,CCON1CCN/C1=N/c1ccc(CCc2ccc(/N=C3\NCCN3OCC)cc2)cc1
2,7.97,ON1CCN/C1=N/c1ccc(CCc2ccc(/N=C3\NCCN3O)cc2)cc1
3,7.34,CCON1CCN/C1=N/c1ccc(C(=O)Nc2ccc(/N=C3\NCCN3OCC)cc2)cc1
4,8.27,CCON1CCN/C1=N\c1ccc(NC(=O)Nc2ccc(/N=C3\NCCN3OCC)cc2)cc1
5,7.95,CON1CCN/C1=N\c1ccc(NC(=O)Nc2ccc(/N=C3\NCCN3OC)cc2)cc1
6,8.01,CON1CCN/C1=N/c1ccc(CCc2ccc(/N=C3\NCCN3OC)cc2)cc1
7,7.43,O=C(Nc1ccc(/N=C2\NCCN2O)cc1)c1ccc(/N=C2/NCCN2O)cc1
8,7.27,CON1CCN/C1=N/c1ccc(C(=O)Nc2ccc(/N=C3\NCCN3OC)cc2)cc1

# From ChEMBL document CHEMBL2321842, “Rapid Determination of Ionization Constants (pK a) by UV Spectroscopy Using 96-Well Microtiter Plates” (ACS Med Chem Lett, 2013)
